From ChEMBL document CHEMBL3352381, “Discovery of covalent inhibitors of glyceraldehyde-3-phosphate dehydrogenase, a target for the treatment of malaria” (J Med Chem, 2014)
Active and inactive are the calls of the source. The rule behind the calls is not given here.

Legend:
[1] = target: Glyceraldehyde-3-phosphate dehydrogenase (Homo sapiens) (UniProt P04406); assay: Inhibition of human GAPDH assessed as ratio of kinact to Ki by Kitz-Wilson double-reciprocal plot at pH 7.4
[2] = target: Glyceraldehyde-3-phosphate dehydrogenase (Plasmodium falciparum) (UniProt Q8T6B1); assay: Inhibition of recombinant Plasmodium falciparum GAPDH expressed in Escherichia coli at 50 to 200 uM by time course assay; conditions: TDE = time-dependent effect
Glyceraldehyde-3-phosphate dehydrogenase (Plasmodium falciparum), sequence (Q8T6B1 as listed by the source): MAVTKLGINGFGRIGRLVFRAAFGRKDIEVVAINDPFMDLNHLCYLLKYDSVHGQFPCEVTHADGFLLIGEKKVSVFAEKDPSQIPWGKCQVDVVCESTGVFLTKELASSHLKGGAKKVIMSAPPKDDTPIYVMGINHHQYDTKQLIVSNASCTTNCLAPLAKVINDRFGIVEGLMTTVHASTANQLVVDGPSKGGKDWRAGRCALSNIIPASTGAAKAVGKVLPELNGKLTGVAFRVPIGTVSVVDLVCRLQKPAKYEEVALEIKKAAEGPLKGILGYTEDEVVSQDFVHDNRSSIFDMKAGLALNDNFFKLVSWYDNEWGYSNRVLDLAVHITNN
Summary of the method: (§1)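 Pf GAPDH incubated with inhibitor, aliquots withdrawn over time for activity assay; control enzyme kept without inhibitor under the same conditions. Activity normalized to the inhibitor-free value. Time courses fitted to a sum of two exponential decays. kobs obtained by fitting residual activity versus incubation time to a mechanism-based inhibition equation (kinact, Ki). Duplicates.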

[3] = target: Glyceraldehyde-3-phosphate dehydrogenase (Plasmodium falciparum) (UniProt Q8T6B1); assay: Inhibition of recombinant Plasmodium falciparum GAPDH expressed in Escherichia coli assessed as ratio of kinact to Ki by Kitz-Wilson double-reciprocal plot; summary of the method: as §1
[4] = target: Glyceraldehyde-3-phosphate dehydrogenase (Plasmodium falciparum) (UniProt Q8T6B1); assay: Inhibition of recombinant Plasmodium falciparum GAPDH expressed in Escherichia coli by time course assay; summary of the method: as §1
[5] = target: Glyceraldehyde-3-phosphate dehydrogenase (Plasmodium falciparum) (UniProt Q8T6B1); assay: Inhibition of undigested recombinant Plasmodium falciparum GAPDH at 200 uM measured after overnight incubation by mass spectroscopy
Summary of the method: (§2)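 Pf GAPDH incubated overnight with inhibitor at 200 μM. MALDI-TOF on undigested protein (double-layer CHCA matrix) or on tryptic digests (thin-layer CHCA), with MS/MS. Cys alkylation checked by 1 h treatment of 20 μM enzyme with 10-fold excess iodoacetamide before analysis.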

[6] = target: Glyceraldehyde-3-phosphate dehydrogenase (Plasmodium falciparum) (UniProt Q8T6B1); assay: Inhibition of unmodified recombinant Plasmodium falciparum GAPDH at 200 uM measured after overnight incubation by mass spectroscopy in presence of trypsin; summary of the method: as §2
[7] = target: Glyceraldehyde-3-phosphate dehydrogenase (Plasmodium falciparum) (UniProt Q8T6B1); assay: Irreversible inhibition of recombinant Plasmodium falciparum GAPDH expressed in Escherichia coli by time course assay
Summary of the method: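 Pf GAPDH was incubated with inhibitor at 50–300 μM, and enzyme activity was assayed over the incubation time. Activity was normalized to the same enzyme kept under identical conditions without inhibitor. Residual-activity time courses were fitted to a sum of two exponential decays. kobs was obtained by fitting the mechanism-based inhibition equation, giving kinact and Ki. Experiments were done in duplicate.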

[8] = target: Glyceraldehyde-3-phosphate dehydrogenase (Plasmodium falciparum) (UniProt Q8T6B1); assay: Inhibition of recombinant Plasmodium falciparum GAPDH expressed in Escherichia coli by UV-vis spectroscopy
Summary of the method: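 Enzyme at 400 μM incubated with inhibitor. Absorption spectra recorded until reaction completion to follow loss of the Racker band.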

[9] = target: Glyceraldehyde-3-phosphate dehydrogenase (Plasmodium falciparum) (UniProt Q8T6B1); assay: Inhibition of recombinant Plasmodium falciparum GAPDH expressed in Escherichia coli at 50 to 300 uM by time course assay; summary of the method: as §1

Glyceraldehyde-3-phosphate dehydrogenase (Homo sapiens), sequence (P04406 2-335 limits assumed): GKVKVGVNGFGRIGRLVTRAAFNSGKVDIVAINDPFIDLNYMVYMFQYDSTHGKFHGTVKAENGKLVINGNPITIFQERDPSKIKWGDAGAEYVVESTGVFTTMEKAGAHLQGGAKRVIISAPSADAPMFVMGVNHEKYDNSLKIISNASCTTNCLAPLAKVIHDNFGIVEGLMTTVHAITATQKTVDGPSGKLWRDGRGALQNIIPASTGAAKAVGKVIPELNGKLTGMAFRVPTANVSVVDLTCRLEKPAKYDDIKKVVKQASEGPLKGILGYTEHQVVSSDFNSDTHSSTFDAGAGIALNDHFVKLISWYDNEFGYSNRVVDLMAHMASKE

| Compound | Ratio [1] [M⁻¹ s⁻¹] | inhibition [2] | Ratio [3] [M⁻¹ s⁻¹] | inhibition [4] | inhibition [5] | inhibition [6] | inhibition [7] | inhibition [8] | inhibition [9] |
| --- | --- | --- | --- | --- | --- | --- | --- | --- | --- |
| C=CC(N)=O | 0.053 |  |  |  |  |  |  |  |  |
| C=CC=O | 297 |  |  |  |  |  |  |  |  |
| COC(=O)[C@@H](N)[C@@H]1CC(Br)=NO1 |  | tde | 10.7 | Dose-dependent effect | Active | Active |  |  |  |
| N[C@H](C(=O)O)[C@@H]1CC(Br)=NO1 |  | tde | 0.7 | Dose-dependent effect |  |  | Active |  |  |
| N[C@H](C(=O)O)[C@@H]1CC(Cl)=NO1 |  | tde |  | Dose-dependent effect |  |  | Active |  |  |
| N[C@H](C(=O)OCc1ccccc1)[C@@H]1CC(Br)=NO1 |  | tde | 6.6 | Dose-dependent effect | Active |  |  |  |  |
| O=C(N[C@H](C(=O)O)[C@@H]1CC(Br)=NO1)OCc1ccccc1 |  | tde | 2.6 | Dose-dependent effect |  | Active |  |  |  |
| BrC1=NOC(c2ccccc2)C1 (racemic) |  | tde | 10.3 | Dose-dependent effect |  |  | Active | Active |  |
| BrC1=NOC(c2ccncc2)C1 (racemic) |  | tde | 0.47 | Dose-dependent effect |  |  |  |  |  |
| CC(C)(C)OC(=O)N1CC2ON=C(Br)C2C1 (racemic) |  | tde | 4.8 | Dose-dependent effect |  |  |  |  |  |
| CC(C)(C)OC(=O)NCC1CC(Br)=NO1 (racemic) |  |  | 2.9 | Dose-dependent effect | Active |  |  |  | Active |
| ClC1=NOC(c2ccccc2)C1 (racemic) |  | tde |  | Dose-dependent effect |  |  | Active |  |  |
| O=C(O)CC1CC(Br)=NO1 (racemic) |  | tde | 0.7 | Dose-dependent effect |  |  |  |  |  |
| Oc1ccc(C2CC(Br)=NO2)cc1 (racemic) |  | tde | 3.1 | Dose-dependent effect |  |  |  |  |  |
